# TbHK1 inh – T. brucei hexokinase 1 inhibition. AID 1430. recombinant TbHK1, G6PDH-coupled NADH A340. inhibition, % at 10 µM. hit rate 0.11% among 220,000;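 active = inhibition of 50% or more in the single-dose primary screen; inactive = inhibition below 50%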
# Dynein transport – blocks dynein driven cargo transport along microtubules. hit rate 0.47% among 220,000. 3617.4 mouse cells, GR-EGFP nuclear translocation imaging; test concentration mostly 20 µM; stimulated with dexamethasone, 1 µM; stronger effect = lower value. z-score, hits read low;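 active = plate z-score of nuclear minus cytoplasmic receptor signal below a set negative limit, without overly bright fluorescence or cell loss, cut at about -3.5 in these data, passing the limit was not always enough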;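 also: z-score of nuclear minus cytoplasmic ring GR-EGFP intensity difference per well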
#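 Medium: Induction medium lacking tetracycline, stripped serum | Probe or stimulus: 1.0 µM final dexamethasone stimulus | Schedule: 48 h induction, then 1 h compound, then 30 min agonist, 37 °C | Signal: Automated 10x imaging of fixed Hoechst-stained cells | Evaluation: Per-cell GR-EGFP intensity, nucleus versus surrounding cytoplasmic ring, well-averaged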
# TNF death inh – blocks TNF-alpha induced death of Jurkat FADD-/- cells; Jurkat FADD-/- TNF necroptosis rescue, ATP luminescence, 24 h; 0 = TNF only, 100 = no-TNF cells; activation (protection from cell death), % at 10 µM; AID 463075; hit rate 0.068% among 220,000;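 active = activation, meaning protection from cell death, of at least 50% relative to plate controls; inactive = activation below 50%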;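 also: necroptosis triggered by 40 ng/mL TNF-alpha added together with compound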
# S1P4 antag – antagonists of human S1P4 receptor | S1P4-expressing cells, antagonist mode, reporter read-out | inhibition, % at 4.98 µM | hit rate 0.26% among 220,000 | AID 1510; in the data active = inhibition above about 29%;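 also: 0% = wells stimulated with agonist and 100% = vehicle wells without agonist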
# Target sequence (O95977 whole entry, looked up): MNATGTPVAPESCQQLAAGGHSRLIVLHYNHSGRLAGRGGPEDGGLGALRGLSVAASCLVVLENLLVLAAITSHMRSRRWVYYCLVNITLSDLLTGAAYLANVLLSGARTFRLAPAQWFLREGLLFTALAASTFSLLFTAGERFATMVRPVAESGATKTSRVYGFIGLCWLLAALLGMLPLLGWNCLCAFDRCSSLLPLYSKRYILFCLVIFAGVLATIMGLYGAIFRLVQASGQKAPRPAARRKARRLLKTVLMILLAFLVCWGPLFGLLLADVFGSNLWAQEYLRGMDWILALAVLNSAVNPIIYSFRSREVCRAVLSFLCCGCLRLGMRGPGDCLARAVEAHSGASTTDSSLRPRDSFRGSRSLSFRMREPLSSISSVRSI
# zVAD death inh – L929 zVAD cell death inhibition; L929 zVAD necroptosis rescue, ATP luminescence, 24 h; with zVAD 60 µM; viability rescue, % at 10 µM; hit rate 0.38% among 220,000;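 active = activation, scaled between plate controls, above about 75%, limit read from the data; inactive = activation under that limit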;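 also: 0% = zVAD with DMSO and 100% = DMSO alone without zVAD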
# S1P4 agonist – agonists of human S1P4 receptor; S1P4-expressing cell line, agonist reporter assay; hit rate 0.35% among 220,000; AID 1509; activation, % at 4.98 µM; O95977; in the data active = activation above about 11%;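 also: 0% = DMSO vehicle and 100% = reference agonist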
# S1P4 antag cf – human S1P4 antagonism, confirmation; S1P4-expressing cell line, antagonist mode, reporter read-out; shares compounds with S1P4 antag; hit rate 71% among 520; inhibition, % at 4.98 µM; in the data active = inhibition above about 30%
# S1P1 antagonist – counter-screen for S1P4 antagonists: antagonists of human S1P1. hit rate 37% among 520. inhibition, % at 4.98 µM. cell-based S1P1 antagonist counterscreen, inhibition. shares compounds with S1P4 antag; in the data active = inhibition above about 40%;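 also: receptor stimulated with S1P near its EC80; 0% = agonist stimulated wells and 100% = vehicle only wells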
# Active calls of the source: *; · = not tested or not shown. Most compounds without a hit are left out; they make up all but 1.5% or so of the library.
SMILES,TbHK1 inh,Dynein transport,TNF death inh,S1P4 antag,zVAD death inh,S1P4 agonist,S1P4 antag cf,S1P1 antagonist
O=S1(=O)Nc2c(ccc3cccnc23)-c2ccccc21,20,-0.46,-11,50*,36,0,95*,89*
Cc1cccc2cc3c(nc12)SC(=NCC1CCCO1)N(Cc1ccco1)C3 (configuration not stated),-4,-1.1,-8,56*,0,2,22,47*
COc1ccc(C(=O)/C=C/c2ccc(OC)c(Cn3nnc4ccccc43)c2)cc1,-15,-1.6,0,-15,-1,0,·,·
CCCc1cc(=O)[nH]c(SCC(=O)c2cc(C)n(CC(F)(F)F)c2C)n1,-3,0.083,-1,0,2,0,·,·
Cc1onc(-c2ccccc2Cl)c1C(=O)OCn1nnc2ccccc2c1=O,2,0.68,-1,30*,0,-2,11,4
CC(=O)N(Cc1c(C)nn(-c2ccccc2)c1Cl)c1ccc(Cl)cc1,-1,-0.84,-3,-3,0,1,·,·
O=C(COc1ccc([N+](=O)[O-])cc1Cl)NCC1CCCO1 (configuration not stated),-9,-0.45,0,-12,0,0,·,·
CN1CCN(CC(=O)N2N=C(c3cccs3)CC2c2ccco2)CC1 (configuration not stated),-7,-0.44,0,-6,-1,-1,·,·
CCOC(=O)Cn1nc(C)c(NC(=O)COc2ccc([N+](=O)[O-])c(C)c2)c1C,-8,0.25,0,40*,1,1,2,24
CC(C)(C)c1ccc(-n2nc(C#N)c(Cl)cc2=O)cc1,-3,-0.11,-17,110*,6,-6,120*,49*
Cc1ccc2c(C)c(C(=O)Nc3c(C)n(C)n(-c4ccccc4)c3=O)oc2c1C,-2,-1.6,0,29*,0,-1,61*,30
COc1ccc2nc(N=Nc3ccc(N(C)C)cc3)sc2c1,-3,-0.5,-17,-2,-1,-3,·,·
Nc1cccc2c1C(=O)N(CC(=O)NC13CC4CC(CC(C4)C1)C3)C2=O,-4,0.51,1,3,1,3,·,·
O=C(NC(=S)NNS(=O)(=O)c1ccccc1)c1cccnc1,5,0.66,0,-12,2,2,·,·
Cn1cccc1C(=O)NC(=O)COC(=O)C12CC3CC(CC(O)(C3)C1)C2,-2,-0.59,0,33*,0,-3,3,5
COc1ccccc1C(=O)OCc1nc(N)nc(Nc2ccccc2C)n1,-3,0.046,1,107*,-1,1,-11,1
Nc1cccc2c1C(=O)N(C(=O)c1ccc(Cl)c(S(=O)(=O)N3CCCCCC3)c1)C2=O,-5,-0.8,-1,32*,-1,3,33*,0
O=c1/c(=C/c2ccc([N+](=O)[O-])cc2)sc2n1CCCN=2,-21,-0.58,-3,34*,0,0,22,31
COCCN=C1Sc2nc3c(C)cccc3cc2CN1Cc1ccco1,-5,-0.14,1,51*,1,-1,24,8
CCOc1ccc(CN2CCN(CC(O)Cn3c4ccccc4c4ccccc43)CC2)cc1 (configuration not stated),-8,-0.21,0,42*,·,-1,71*,83*
Cc1ccc(C2(c3noc(CN4CCC(c5ccncc5)CC4)n3)CCCC2)cc1,-1,1.4,-3,-19,-1,1,·,·
COC(=O)c1onc(-c2c(Cl)cccc2Cl)c1C(=O)OC,6,1.9,1,9,0,1,·,·
Cc1cc2oc(C(=O)Nc3c(C)n(C)n(-c4ccccc4)c3=O)c(C)c2cc1C,4,-0.16,-1,30*,-1,0,61*,48*
O=c1n(-c2ccccc2)c(=O)n2n1CC(O)C2,1,-0.21,-1,-2,1,0,·,·
O=C(Nc1nc2ccccc2c(=O)s1)c1ccco1,-19,-0.0099,-12,30*,0,0,27,-17

# Assay outcomes from PubChem.
